Measured values taken from ChEMBL document CHEMBL5303300, “EUbOPEN Chemogenomics Library - Multiplex” (2023).
Where “and” joins values, the source holds several entries; their conditions need not be identical. Equal entries are not always repeated.

System: Fibroblast
Assay: Multiplex assay against human fibroblast
Type: toxicity, cell-based
Conditions: number of replicates 2
Method in brief: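 Cells stained live at seeding with Hoechst33342, BioTracker Green Microtubule Cytoskeleton Dye, MitoTracker Red and Annexin V Alexa Fluor 680 were imaged on a CQ1 microscope at 37°C and 5% CO2 after compound addition. Their classification by CellPathfinder machine-learning gating ran from Hoechst high-intensity objects versus normal cells, to healthy, pyknosed or fragmented nuclei among normal cells, to mitotic or apoptotic among pyknosed cells. Tubulin, mitochondrial-mass and membrane-permeability phenotypes are per cents of healthy-nucleus cells.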

[1] = 12 h, 1 µM, compound concentration 1 uM
[2] = 12 h, 10 µM, compound concentration 10 uM
[3] = 24 h, 1 µM, compound concentration 1 uM
[4] = 24 h, 10 µM, compound concentration 10 uM
[5] = 48 h, 1 µM, compound concentration 1 uM
[6] = 48 h, 10 µM, compound concentration 10 uM

CCN(CC)C/C=C/C(=O)Nc1cc2c(Nc3ccc(F)c(Cl)c3)ncnc2cc1OCC1CC1
Population Apoptotic (%) [1]: 48% and 35% | Population Fragmented Nuclei (%) [1]: 14% and 17% | Population Healthy Nuclei (%) [1]: 62% and 55% | Population Hoechst High Intensity Objects (%) [1]: 0% | Population Membrane Permeable-Phenotype (%) [1]: 10% and 15% | Population Mitochondria Different-Phenotype (%) [1]: 2% and 4% | Population Mitotic Cells (%) [1]: 51% and 65% | Population Normal (%) [1]: 100% | Population Pyknosed Nuclei (%) [1]: 22% and 26% | Population Tubulin-Different-Phenotype (%) [1]: 61% and 56% | Total Cell Count [1]: 189 and 225 | Population Apoptotic (%) [2]: 63% and 58% | Population Fragmented Nuclei (%) [2]: 19% and 20% | Population Healthy Nuclei (%) [2]: 47% and 51% | Population Hoechst High Intensity Objects (%) [2]: 0% | Population Membrane Permeable-Phenotype (%) [2]: 25% and 20% | Population Mitotic Cells (%) [2]: 36% and 41% | Population Normal (%) [2]: 100% | Population Pyknosed Nuclei (%) [2]: 33% and 27% | Population Tubulin-Different-Phenotype (%) [2]: 92% and 87% | Total Cell Count [2]: 209 and 264 | Population Apoptotic (%) [3]: 52% and 62% | Population Fragmented Nuclei (%) [3]: 17% and 20% | Population Healthy Nuclei (%) [3]: 60% and 64% | Population Hoechst High Intensity Objects (%) [3]: 1% and 0% | Population Membrane Permeable-Phenotype (%) [3]: 2% and 4% | Population Mitochondria Different-Phenotype (%) [3]: 7% and 12% | Population Mitotic Cells (%) [3]: 47% and 37% | Population Normal (%) [3]: 98% and 100% | Population Pyknosed Nuclei (%) [3]: 22% and 15% | Population Tubulin-Different-Phenotype (%) [3]: 75% and 62% | Total Cell Count [3]: 192 and 231 | Population Apoptotic (%) [4]: 91% and 85% | Population Fragmented Nuclei (%) [4]: 13% and 8% | Population Healthy Nuclei (%) [4]: 13% and 19% | Population Hoechst High Intensity Objects (%) [4]: 0% | Population Membrane Permeable-Phenotype (%) [4]: 14% and 16% | Population Mitochondria Different-Phenotype (%) [4]: 71% and 56% | Population Mitotic Cells (%) [4]: 8% and 14% | Population Normal (%) [4]: 99% | Population Pyknosed Nuclei (%) [4]: 72% and 71% | Population Tubulin-Different-Phenotype (%) [4]: 95% and 89% | Total Cell Count [4]: 154 and 190 | Population Apoptotic (%) [5]: 73% and 53% | Population Fragmented Nuclei (%) [5]: 28% and 25% | Population Healthy Nuclei (%) [5]: 59% and 63% | Population Hoechst High Intensity Objects (%) [5]: 0% | Population Membrane Permeable-Phenotype (%) [5]: 3% and 1% | Population Mitochondria Different-Phenotype (%) [5]: 10% and 8% | Population Mitotic Cells (%) [5]: 26% and 46% | Population Normal (%) [5]: 100% and 99% | Population Pyknosed Nuclei (%) [5]: 12% and 11% | Population Tubulin-Different-Phenotype (%) [5]: 68% and 45% | Total Cell Count [5]: 210 and 233 | Population Apoptotic (%) [6]: 92% and 94% | Population Fragmented Nuclei (%) [6]: 22% and 28% | Population Healthy Nuclei (%) [6]: 10% and 21% | Population Hoechst High Intensity Objects (%) [6]: 0% | Population Membrane Permeable-Phenotype (%) [6]: 41% and 38% | Population Mitochondria Different-Phenotype (%) [6]: 29% and 19% | Population Mitotic Cells (%) [6]: 7% and 5% | Population Normal (%) [6]: 100% | Population Pyknosed Nuclei (%) [6]: 67% and 49% | Population Tubulin-Different-Phenotype (%) [6]: 47% and 93% | Total Cell Count [6]: 168 and 145

COC(=O)Nc1nc2c(s1)-c1c(c(-c3cccnc3)nn1-c1ccc(C3(N(C)C)CC3)cc1)CC2.Cl.Cl
Population Apoptotic (%) [1]: 38% and 45% | Population Fragmented Nuclei (%) [1]: 50% and 26% | Population Healthy Nuclei (%) [1]: 40% and 52% | Population Hoechst High Intensity Objects (%) [1]: 0% | Population Membrane Permeable-Phenotype (%) [1]: 5% and 6% | Population Mitochondria Different-Phenotype (%) [1]: 0% | Population Mitotic Cells (%) [1]: 61% and 54% | Population Normal (%) [1]: 99% and 100% | Population Pyknosed Nuclei (%) [1]: 9% and 21% | Population Tubulin-Different-Phenotype (%) [1]: 29% and 31% | Total Cell Count [1]: 378 and 219 | Population Apoptotic (%) [2]: 62% and 41% | Population Fragmented Nuclei (%) [2]: 31% and 34% | Population Healthy Nuclei (%) [2]: 55% and 57% | Population Hoechst High Intensity Objects (%) [2]: 0% | Population Membrane Permeable-Phenotype (%) [2]: 13% and 11% | Population Mitochondria Different-Phenotype (%) [2]: 2% and 4% | Population Mitotic Cells (%) [2]: 37% and 58% | Population Normal (%) [2]: 100% and 99% | Population Pyknosed Nuclei (%) [2]: 12% and 8% | Population Tubulin-Different-Phenotype (%) [2]: 63% and 52% | Total Cell Count [2]: 218 and 427 | Population Apoptotic (%) [3]: 60% and 87% | Population Fragmented Nuclei (%) [3]: 50% and 24% | Population Healthy Nuclei (%) [3]: 42% and 60% | Population Hoechst High Intensity Objects (%) [3]: 0% | Population Membrane Permeable-Phenotype (%) [3]: 4% | Population Mitochondria Different-Phenotype (%) [3]: 2% and 3% | Population Normal (%) [3]: 99% and 100% | Population Pyknosed Nuclei (%) [3]: 6% and 15% | Population Tubulin-Different-Phenotype (%) [3]: 20% and 31% | Total Cell Count [3]: 350 and 202 | Population Apoptotic (%) [4]: 65% and 52% | Population Fragmented Nuclei (%) [4]: 34% and 36% | Population Healthy Nuclei (%) [4]: 55% and 57% | Population Hoechst High Intensity Objects (%) [4]: 0% | Population Membrane Permeable-Phenotype (%) [4]: 11% and 5% | Population Mitochondria Different-Phenotype (%) [4]: 4% and 3% | Population Mitotic Cells (%) [4]: 34% and 48% | Population Normal (%) [4]: 100% and 99% | Population Pyknosed Nuclei (%) [4]: 10% and 5% | Population Tubulin-Different-Phenotype (%) [4]: 53% and 44% | Total Cell Count [4]: 225 and 437 | Population Apoptotic (%) [5]: 52% and 74% | Population Fragmented Nuclei (%) [5]: 51% and 29% | Population Healthy Nuclei (%) [5]: 43% and 56% | Population Hoechst High Intensity Objects (%) [5]: 0% | Population Membrane Permeable-Phenotype (%) [5]: 6% and 5% | Population Mitochondria Different-Phenotype (%) [5]: 2% and 0% | Population Mitotic Cells (%) [5]: 47% and 25% | Population Normal (%) [5]: 99% and 100% | Population Pyknosed Nuclei (%) [5]: 5% and 13% | Population Tubulin-Different-Phenotype (%) [5]: 12% and 21% | Total Cell Count [5]: 339 and 195 | Population Apoptotic (%) [6]: 57% and 73% | Population Fragmented Nuclei (%) [6]: 38% and 39% | Population Healthy Nuclei (%) [6]: 58% and 53% | Population Hoechst High Intensity Objects (%) [6]: 0% | Population Membrane Permeable-Phenotype (%) [6]: 3% and 0% | Population Mitochondria Different-Phenotype (%) [6]: 3% and 1% | Population Mitotic Cells (%) [6]: 42% and 26% | Population Normal (%) [6]: 100% and 99% | Population Pyknosed Nuclei (%) [6]: 3% and 6% | Population Tubulin-Different-Phenotype (%) [6]: 42% and 17% | Total Cell Count [6]: 223 and 418
